Legend:
Influenza A virus [1] = assay: Inhibition of influenza A virus (A/duck/Minnesota/1525/1981 (H5N1)) replication in MDCK cells by virus yield reduction assay; type: functional
Influenza A virus [2] = assay: Inhibition of Influenza A virus (A/gull/Pennsylvania/4175/83 (H5N1)) replication in MDCK cells by virus yield reduction assay; type: functional
[3] = Cytotoxicity against MDCK cells; type: cell-based, Canis lupus familiaris; conditions: dog
Summary of the method: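 MDCK cells in MEM were exposed to eight test concentrations in half-log10 steps at 37°C. Untreated toxicity and normal-medium controls were included. CC50 was taken as the 50% cytotoxic concentration. Results are from two to five experiments.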

Mus musculus [4] = assay: Effect on weight change in BALB/c mouse at 100 mg/kg/day, po qid measured after 18 hrs of final treatment; type: ADME, organism-based; parameters: route oral; conditions: in vivo
Summary of the method: (§1)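 Uninfected toxicity-control BALB/c mice, 3 per dose, were dosed orally on the same schedule as infected groups. Each mouse was weighed before treatment and 18 h after the last dose. Weight change is the difference. Mice were watched for overt toxicity and death for 21 days.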

Mus musculus [5] = assay: Effect on weight change in BALB/c mouse at 33 mg/kg/day, po qid measured after 18 hrs of final treatment; type: ADME, organism-based; parameters: route oral; conditions: in vivo; summary of the method: as §1
Mus musculus [6] = assay: Toxicity in BALB/c mouse assessed as survival at 300 mg/kg/day, po once daily; type: organism-based; parameters: route oral; conditions: in vivo
Summary of the method: (§2)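 Uninfected female BALB/c toxicity controls (18–21 g), 3 mice per dose, were run in parallel with the infection studies and received 5-day oral treatment. Body weight was taken before treatment and 18 h after the last dose.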

Mus musculus [7] = assay: Toxicity in BALB/c mouse assessed as survival at 100 mg/kg/day, po once daily; type: organism-based; parameters: route oral; conditions: in vivo; summary of the method: as §2
Mus musculus [8] = assay: Toxicity in BALB/c mouse assessed as survival at 30 mg/kg/day, po once daily; type: organism-based; parameters: route oral; conditions: in vivo; summary of the method: as §2
Mus musculus [9] = assay: Toxicity in BALB/c mouse assessed as survival at 10 mg/kg/day, po once daily; type: organism-based; parameters: route oral; conditions: in vivo; summary of the method: as §2
Mus musculus [10] = assay: Toxicity in BALB/c mouse assessed as survival at 3 mg/kg/day, po once daily; type: organism-based; parameters: route oral; conditions: in vivo; summary of the method: as §2
Mus musculus [11] = assay: Effect on weight change in BALB/c mouse at 300 mg/kg/day, po once daily for 5 days measured after 18 hrs of final treatment; type: ADME, organism-based; parameters: route oral; conditions: in vivo; summary of the method: as §1
Mus musculus [12] = assay: Effect on weight change in BALB/c mouse at 100 mg/kg/day, po once daily for 5 days measured after 18 hrs of final treatment; type: ADME, organism-based; parameters: route oral; conditions: in vivo; summary of the method: as §1
Mus musculus [13] = assay: Effect on weight change in BALB/c mouse at 30 mg/kg/day, po once daily for 5 days measured after 18 hrs of final treatment; type: ADME, organism-based; parameters: route oral; conditions: in vivo; summary of the method: as §1
Mus musculus [14] = assay: Effect on weight change in BALB/c mouse at 10 mg/kg/day, po once daily for 5 days measured after 18 hrs of final treatment; type: ADME, organism-based; parameters: route oral; conditions: in vivo; summary of the method: as §1
Mus musculus [15] = assay: Effect on weight change in BALB/c mouse at 3 mg/kg/day, po once daily for 5 days measured after 18 hrs of final treatment; type: ADME, organism-based; parameters: route oral; conditions: in vivo; summary of the method: as §1
Mus musculus [16] = assay: Toxicity in BALB/c mouse assessed as survival at 300 mg/kg/day, po qid for 5 days; type: organism-based; parameters: route oral; conditions: in vivo, 120 h; summary of the method: as §2
Mus musculus [17] = assay: Toxicity in BALB/c mouse assessed as survival at 100 mg/kg/day, po qid for 5 days; type: organism-based; parameters: route oral; conditions: in vivo, 120 h; summary of the method: as §2
Mus musculus [18] = assay: Toxicity in BALB/c mouse assessed as survival at 33 mg/kg/day, po qid for 5 days; type: organism-based; parameters: route oral; conditions: in vivo, 120 h; summary of the method: as §2
Mus musculus [19] = assay: Effect on weight change in BALB/c mouse at 300 mg/kg/day, po qid measured after 18 hrs of final treatment; type: ADME, organism-based; parameters: route oral; conditions: in vivo; summary of the method: as §1
Mus musculus [20] = assay: Toxicity in BALB/c mouse assessed as survival at 300 mg/kg/day, po twice daily; type: organism-based; parameters: route oral; conditions: in vivo; summary of the method: as §2
Mus musculus [21] = assay: Toxicity in BALB/c mouse assessed as survival at 100 mg/kg/day, po twice daily; type: organism-based; parameters: route oral; conditions: in vivo; summary of the method: as §2
Mus musculus [22] = assay: Toxicity in BALB/c mouse assessed as survival at 30 mg/kg/day, po twice daily; type: organism-based; parameters: route oral; conditions: in vivo; summary of the method: as §2
Mus musculus [23] = assay: Toxicity in BALB/c mouse assessed as survival at 10 mg/kg/day, po twice daily; type: organism-based; parameters: route oral; conditions: in vivo; summary of the method: as §2
Mus musculus [24] = assay: Toxicity in BALB/c mouse assessed as survival at 3 mg/kg/day, po twice daily; type: organism-based; parameters: route oral; conditions: in vivo; summary of the method: as §2
Mus musculus [25] = assay: Effect on weight change in BALB/c mouse at 300 mg/kg/day, po twice daily for 5 days measured after 18 hrs of final treatment; type: ADME, organism-based; parameters: route oral; conditions: in vivo; summary of the method: as §1
Mus musculus [26] = assay: Effect on weight change in BALB/c mouse at 100 mg/kg/day, po twice daily for 5 days measured after 18 hrs of final treatment; type: ADME, organism-based; parameters: route oral; conditions: in vivo; summary of the method: as §1
Mus musculus [27] = assay: Effect on weight change in BALB/c mouse at 30 mg/kg/day, po twice daily for 5 days measured after 18 hrs of final treatment; type: ADME, organism-based; parameters: route oral; conditions: in vivo; summary of the method: as §1
Mus musculus [28] = assay: Effect on weight change in BALB/c mouse at 10 mg/kg/day, po twice daily for 5 days measured after 18 hrs of final treatment; type: ADME, organism-based; parameters: route oral; conditions: in vivo; summary of the method: as §1
Mus musculus [29] = assay: Effect on weight change in BALB/c mouse at 3 mg/kg/day, po twice daily for 5 days measured after 18 hrs of final treatment; type: ADME, organism-based; parameters: route oral; conditions: in vivo; summary of the method: as §1

CC(=O)N[C@H]1[C@H]([C@H](O)[C@H](O)CO)OC(C(=O)O)=C[C@@H]1NC(=N)N [ZANAMIVIR]
EC90 (Influenza A virus [1]): 0.96 µM | EC90 (Influenza A virus [2]): 1.23 µM | CC50 [3]: > 3610 µM

NC(=O)c1ncn([C@@H]2O[C@H](CO)[C@@H](O)[C@H]2O)n1 [RIBAVIRIN]
EC90 (Influenza A virus [1]): 20.1 µM | EC90 (Influenza A virus [2]): 32 µM | CC50 [3]: 2340 µM

NC(=O)c1nc(F)c[nH]c1=O [FAVIPIRAVIR]
CC50 [3]: > 641 µM | Activity (Mus musculus [4]): 1.1 g | Activity (Mus musculus [5]): 0.2 g | Activity (Mus musculus [6]): Non-toxic | Activity (Mus musculus [7]): Non-toxic | Activity (Mus musculus [8]): Non-toxic | Activity (Mus musculus [9]): Non-toxic | Activity (Mus musculus [10]): Non-toxic | Activity (Mus musculus [11]): 0.4 g | Activity (Mus musculus [12]): 0.4 g | Activity (Mus musculus [13]): 0.7 g | Activity (Mus musculus [14]): 0.6 g | Activity (Mus musculus [15]): 0.3 g | Activity (Mus musculus [16]): Non-toxic | Activity (Mus musculus [17]): Non-toxic | Activity (Mus musculus [18]): Non-toxic | Activity (Mus musculus [19]): 0.6 g | Activity (Mus musculus [20]): Non-toxic | Activity (Mus musculus [21]): Non-toxic | Activity (Mus musculus [22]): Non-toxic | Activity (Mus musculus [23]): Non-toxic | Activity (Mus musculus [24]): Non-toxic | Activity (Mus musculus [25]): 0.2 g | Activity (Mus musculus [26]): 1 g | Activity (Mus musculus [27]): 0.1 g | Activity (Mus musculus [28]): 0.1 g | Activity (Mus musculus [29]): 0.8 g

From ChEMBL document CHEMBL1142087 (Antimicrob Agents Chemother, 2007)
